How the values were obtained:
Format in all cases: functional, Salmonella enterica subsp. enterica serovar Typhimurium
Salmonella typhimurium [1] = test: Antimicrobial activity against Salmonella enterica serovar Typhimurium S21
Procedure, shortened: (§1)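 MICs measured by broth microdilution on the Sensititre automated system and interpreted by CLSI broth microdilution standards. Ciprofloxacin was also tested by agar dilution, widening the range to 0.0075–128 μg/ml. Quality control strains were E. coli ATCC 25922 and 35218, E. faecalis ATCC 29212, S. aureus ATCC 29213 and P. aeruginosa ATCC 27853.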

Salmonella typhimurium [2] = test: Antimicrobial activity against Salmonella enterica serovar Typhimurium S21 gyrA+; procedure, shortened: as §1
Salmonella typhimurium [3] = test: Antimicrobial activity against Salmonella enterica serovar Typhimurium S21 acrAB::Kan
Procedure, shortened: (§2)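 MICs by automated broth microdilution panels, interpreted to CLSI broth microdilution standards. Ciprofloxacin additionally tested by agar dilution across 0.0075 to 128 μg/ml. Quality control strains: E. coli ATCC 25922 and 35218, Enterococcus faecalis ATCC 29212, S. aureus ATCC 29213, P. aeruginosa ATCC 27853. Test strains are kanamycin-marked deletion mutants of ground-beef isolate S21.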

Salmonella typhimurium [4] = test: Antimicrobial activity against Salmonella enterica serovar Typhimurium S21 tolC::Kan; procedure, shortened: as §2
Salmonella typhimurium [5] = test: Antimicrobial activity against Salmonella enterica serovar Typhimurium S21-1 GyrA S83F mutant; procedure, shortened: as §1
Salmonella typhimurium [6] = test: Antimicrobial activity against Salmonella enterica serovar Typhimurium S21-1 gyrA+; procedure, shortened: as §1
Salmonella typhimurium [7] = test: Antimicrobial activity against Salmonella enterica serovar Typhimurium GyrA S21-1 acrAB::Kan with GyrA S83F mutation; procedure, shortened: as §1
Salmonella typhimurium [8] = test: Antimicrobial activity against Salmonella enterica serovar Typhimurium S21-1 tolC::Kan with GyrA S83F mutation; procedure, shortened: as §1
Salmonella typhimurium [9] = test: Antimicrobial activity against Salmonella enterica serovar Typhimurium S21-2 with GyrA S83F, ParC S80I mutation; procedure, shortened: as §1
Salmonella typhimurium [10] = test: Antimicrobial activity against Salmonella enterica serovar Typhimurium S21-2 gyrA+ with ParC S80I mutation; procedure, shortened: as §1
Salmonella typhimurium [11] = test: Antimicrobial activity against Salmonella enterica serovar Typhimurium S21-2 acrAB::Kan with GyrA S83F, ParC S80I mutation; procedure, shortened: as §1
Salmonella typhimurium [12] = test: Antimicrobial activity against Salmonella enterica serovar Typhimurium S21-2 tolC::Kan with GyrA S83F, ParC S80I mutation; procedure, shortened: as §1
Salmonella typhimurium [13] = test: Antimicrobial activity against Salmonella enterica serovar Typhimurium S21-3 with GyrA S83F, ParC S80I mutation; procedure, shortened: as §1
Salmonella typhimurium [14] = test: Antimicrobial activity against Salmonella enterica serovar Typhimurium S21-3 gyrA+ with ParC S80I mutation; procedure, shortened: as §1
Salmonella typhimurium [15] = test: Antimicrobial activity against Salmonella enterica serovar Typhimurium S21-3 acrAB::Kan with GyrA S83F, ParC S80I mutation; procedure, shortened: as §1
Salmonella typhimurium [16] = test: Antimicrobial activity against Salmonella enterica serovar Typhimurium CHS14 gyrA+ with GyrA D87G mutation; procedure, shortened: as §1
Salmonella typhimurium [17] = test: Antimicrobial activity against Salmonella enterica serovar Typhimurium CHS14 acrAB::Kan with GyrA D87G mutation; procedure, shortened: as §1
Salmonella typhimurium [18] = test: Antimicrobial activity against Salmonella enterica serovar Typhimurium CHS14 tolC::Kan with GyrA D87G mutant; procedure, shortened: as §1
Salmonella typhimurium [19] = test: Antimicrobial activity against Salmonella enterica serovar Typhimurium CHS18 with GyrA S38F mutation; procedure, shortened: as §1
Salmonella typhimurium [20] = test: Antimicrobial activity against Salmonella enterica serovar Typhimurium CHS18 gyrA+ with GyrA S38F mutation; procedure, shortened: as §1
Salmonella typhimurium [21] = test: Antimicrobial activity against Salmonella enterica serovar Typhimurium CHS18 acrAB::Kan with GyrA S38F mutation; procedure, shortened: as §1
Salmonella typhimurium [22] = test: Antimicrobial activity against Salmonella enterica serovar Typhimurium CHS18 tolC::Kan with GyrA S38F mutation; procedure, shortened: as §1
Salmonella typhimurium [23] = test: Antimicrobial activity against Salmonella enterica serovar Typhimurium S21-4 acrAB::Kan with GyrA S83F, ParC S80I mutation; procedure, shortened: as §1
Salmonella typhimurium [24] = test: Antimicrobial activity against Salmonella enterica serovar Typhimurium S21-3 tolC::Kan with GyrA S83F, ParC S80I mutation; procedure, shortened: as §1
Salmonella typhimurium [25] = test: Antimicrobial activity against Salmonella enterica serovar Typhimurium S21-4 with GyrA S83F, ParC S80I mutation; procedure, shortened: as §1
Salmonella typhimurium [26] = test: Antimicrobial activity against Salmonella enterica serovar Typhimurium S21-4 gyrA+ with ParC S80I mutation; procedure, shortened: as §1
Salmonella typhimurium [27] = test: Antimicrobial activity against Salmonella enterica serovar Typhimurium S21-4 tolC::Kan with GyrA S83F, ParC S80I mutation; procedure, shortened: as §1
Salmonella typhimurium [28] = test: Antimicrobial activity against Salmonella enterica serovar Typhimurium CS1 with GyrA S83F, D87N, ParC S80I mutation; procedure, shortened: as §1
Salmonella typhimurium [29] = test: Antimicrobial activity against Salmonella enterica serovar Typhimurium CS1 gyrA+ with GyrA S83F, D87N, ParC S80I mutation; procedure, shortened: as §1
Salmonella typhimurium [30] = test: Antimicrobial activity against Salmonella enterica serovar Typhimurium CS1 acrAB::Kan with GyrA S83F, D87N, ParC S80I mutation; procedure, shortened: as §1
Salmonella typhimurium [31] = test: Antimicrobial activity against Salmonella enterica serovar Typhimurium CS1 tolC::Kan with GyrA S83F, D87N, ParC S80I mutation; procedure, shortened: as §1
Salmonella typhimurium [32] = test: Antimicrobial activity against Salmonella enterica serovar Typhimurium CS3 with GyrA S83F, D87N, ParC S80I mutation; procedure, shortened: as §1
Salmonella typhimurium [33] = test: Antimicrobial activity against Salmonella enterica serovar Typhimurium CS3 gyrA+ with GyrA S83F, D87N, ParC S80I mutation; procedure, shortened: as §1
Salmonella typhimurium [34] = test: Antimicrobial activity against Salmonella enterica serovar Typhimurium CS3 acrAB::Kan with GyrA S83F, D87N, ParC S80I mutation; procedure, shortened: as §1
Salmonella typhimurium [35] = test: Antimicrobial activity against Salmonella enterica serovar Typhimurium CS3 tolC::Kan with GyrA S83F, D87N, parC S80I mutation; procedure, shortened: as §1
Salmonella typhimurium [36] = test: Antimicrobial activity against Salmonella enterica serovar Typhimurium CS9 with GyrA S83F, D87N, ParC S80I mutation; procedure, shortened: as §1
Salmonella typhimurium [37] = test: Antimicrobial activity against Salmonella enterica serovar Typhimurium CS9 gyrA+ with GyrA S83F, D87N, ParC S80I mutation; procedure, shortened: as §1
Salmonella typhimurium [38] = test: Antimicrobial activity against Salmonella enterica serovar Typhimurium CS9 acrAB::Kan with GyrA S83F, D87N, ParC S80I mutation; procedure, shortened: as §1
Salmonella typhimurium [39] = test: Antimicrobial activity against Salmonella enterica serovar Typhimurium CS9 tolC::Kan with GyrA S83F, D87N, ParC S80I mutation; procedure, shortened: as §1
Salmonella typhimurium [40] = test: Antimicrobial activity against Salmonella enterica serovar Typhimurium CHS14 with GyrA D87G mutation; procedure, shortened: as §1
Salmonella typhimurium [41] = test: Antimicrobial activity against Salmonella enterica serovar Typhimurium CHS38 with GyrA D87G mutation; procedure, shortened: as §1
Salmonella typhimurium [42] = test: Antimicrobial activity against Salmonella enterica serovar Typhimurium CHS38 gyrA+ with GyrA D87G mutation; procedure, shortened: as §1
Salmonella typhimurium [43] = test: Antimicrobial activity against Salmonella enterica serovar Typhimurium CHS38 acrAB::Kan with GyrA D87G mutation; procedure, shortened: as §1
Salmonella typhimurium [44] = test: Antimicrobial activity against Salmonella enterica serovar Typhimurium CHS38 tolC::Kan with GyrA D87G mutation; procedure, shortened: as §1

Measured: MIC

O=C(O)c1cn(C2CC2)c2cc(N3CCNCC3)c(F)cc2c1=O [CIPROFLOXACIN]
0.12 µg/mL: Salmonella typhimurium [11] | Salmonella typhimurium [12] | Salmonella typhimurium [19] | Salmonella typhimurium [40]
< 0.015 µg/mL: Salmonella typhimurium [1] | Salmonella typhimurium [2] | Salmonella typhimurium [3] | Salmonella typhimurium [4] | Salmonella typhimurium [16] | Salmonella typhimurium [17] | Salmonella typhimurium [18] | Salmonella typhimurium [42] | Salmonella typhimurium [44]
0.06 µg/mL: Salmonella typhimurium [7] | Salmonella typhimurium [8] | Salmonella typhimurium [20] | Salmonella typhimurium [41]
0.25 µg/mL: Salmonella typhimurium [5] | Salmonella typhimurium [10] | Salmonella typhimurium [15] | Salmonella typhimurium [23] | Salmonella typhimurium [24] | Salmonella typhimurium [27]
16 µg/mL: Salmonella typhimurium [28] | Salmonella typhimurium [32] | Salmonella typhimurium [36]
0.03 µg/mL: Salmonella typhimurium [21] | Salmonella typhimurium [22] | Salmonella typhimurium [29] | Salmonella typhimurium [33] | Salmonella typhimurium [37] | Salmonella typhimurium [43]
2 µg/mL: Salmonella typhimurium [14] | Salmonella typhimurium [31] | Salmonella typhimurium [35] | Salmonella typhimurium [39]
256 µg/mL: Salmonella typhimurium [25]
4 µg/mL: Salmonella typhimurium [9] | Salmonella typhimurium [26] | Salmonella typhimurium [30] | Salmonella typhimurium [34] | Salmonella typhimurium [38]
0.015 µg/mL: Salmonella typhimurium [6]
32 µg/mL: Salmonella typhimurium [13]
